Converted amounts (≈) assume the structure as drawn. Where only a bound is given, the exact number is not on record here.

In data set [1] the test system is Staphylococcus aureus. Nature of the data set: Antibacterial activity against Staphylococcus aureus SA-1 expressing NorA pump by microdilution assay.
Data set [2] is described as follows: Cytotoxicity against mouse J774 cells assessed as cell viability at 30 uM after 24 hrs by MTT assay relative to control. The class given is cell-based. To be noted: J774 cells, read-out: Activity. Put shortly:
(§1)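 Murine J774 macrophages are exposed for 24 h to compound at 10 or 30 µM, then given 0.2 mg/mL MTT for 1 h. The reaction is stopped with DMSO and OD read at 570 nm; viability is metabolic activity as % of control. The number of independent experiments is given per value.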

In data set [3] the test system is Staphylococcus aureus. Kind of data set: Antibacterial activity against methicillin-resistant Staphylococcus aureus ATCC 33592 by microdilution assay. The class given is functional. Put shortly: (§2)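 Broth microdilution MIC per CLSI recommendations, fresh culture in cation-adjusted Mueller-Hinton broth, starting inoculum 10^6 cells.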
Data set [4] deals with Escherichia coli. Kind of data set: Antibacterial activity against Escherichia coli L8058.1 harboring ANT2'-1A by microdilution assay. The class given is functional. In outline:
as §2

A short description of data set [5]: Cytotoxicity against mouse J774 cells assessed as cell viability at 10 uM after 24 hrs by MTT assay relative to control. To be noted: J774 cells, read-out: Activity. The class given is cell-based. In outline:
as §1

Data set [6] concerns Pseudomonas aeruginosa. Nature of the data set: Antibacterial activity against Pseudomonas aeruginosa FO3 harboring AAC6'-2A by microdilution assay. The class given is functional. In outline:
as §2

The subject of data set [7] is Escherichia coli. Kind of data set: Antibacterial activity against Escherichia coli PAZ505H8101 harboring AAC6'-1B by microdilution assay. Type of data set: functional. In outline: as §2
The test system of data set [8] is Escherichia coli. Nature of the data set: microbe, parasite or virus in culture. As to conditions: ATCC 25922.
Data set [9] deals with Pseudomonas aeruginosa. Kind of data set: Antibacterial activity against Pseudomonas aeruginosa ATCC 27853 by microdilution assay. Type of data set: functional. In outline:
(§3)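 Broth microdilution per CLSI recommendations, using a fresh culture in cation-adjusted Mueller-Hinton broth (CA-MHB) and a starting inoculum of 10^6 cells; the MIC is the value read.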

Data set [10] relates to Acinetobacter lwoffii. Kind of data set: Antibacterial activity against Acinetobacter lwoffii AI.88-483 harboring APH3'-6A by microdilution assay. The class given is functional. Put shortly:
as §2

The subject of data set [11] is Staphylococcus aureus. Nature of the data set: Antibacterial activity against Staphylococcus aureus ATCC 25923 by microdilution assay. The class given is functional. Put shortly: as §2
Data set [12] deals with Klebsiella pneumoniae. Nature of the data set: Antibacterial activity against Klebsiella pneumoniae 700603 by microdilution assay. The class given is functional. Put shortly: as §3
In data set [13] the test system is Pseudomonas aeruginosa. Nature of the data set: Antibacterial activity against Pseudomonas aeruginosa PA406 harboring triABC deletion mutant by microdilution assay. Type of data set: functional. In outline: as §2
In data set [14] the test system is Pseudomonas aeruginosa. Kind of data set: Antibacterial activity against Pseudomonas aeruginosa PA22 harboring surexp MexXY by microdilution assay. Type of data set: functional. In outline:
as §2

Data set [15] relates to Acinetobacter lwoffii. Nature of the data set: Antibacterial activity against Acinetobacter lwoffii ATCC 17925 by microdilution assay. Type of data set: functional. Put shortly: as §3

Take `CCCCCCCO[C@@H]1[C@@H](N)[C@@H](O[C@H]2[C@H](O)[C@@H](OCCCCCCC)[C@H](N)C[C@@H]2N)O[C@H](CN)[C@H]1O`: the MIC came to 8 µg/mL (≈ 15.4 µM) in [1]; 8 µg/mL (≈ 15.4 µM) in [3]; 32 µg/mL (≈ 61.7 µM) in data set [4]; 8 µg/mL (≈ 15.4 µM) in data set [6]; 16 µg/mL (≈ 30.8 µM) in data set [7]; 32 µg/mL (≈ 61.7 µM) in [8]. Moreover, the MIC is 32 µg/mL (≈ 61.7 µM) in [9]; above 128 µg/mL in data set [10]; 8 µg/mL (≈ 15.4 µM) in data set [11]; 64 µg/mL (≈ 123 µM) in [12]; 4 µg/mL (≈ 7.71 µM) in [13]; 16 µg/mL (≈ 30.8 µM) in data set [14]. For the same compound, in data set [15], the MIC is 32 µg/mL (≈ 61.7 µM). The viability at 24 h, 30 µM in data set [2] came to 79.9%. Also, the viability at 24 h, 10 µM in [5] stood at 96.3%.

For the compound `CCCCCCCCCCO[C@@H]1[C@@H](N)[C@@H](O[C@H]2[C@H](O)[C@@H](OCCCCCCCCCC)[C@H](N)C[C@@H]2N)O[C@H](CN)[C@H]1O`, the MIC in data set [1] was 1 µg/mL (≈ 1.66 µM); in [3], 1 to 2 µg/mL (≈ 1.66 to 3.32 µM); in data set [4], 128 µg/mL (≈ 212 µM); in [6], 4 µg/mL (≈ 6.63 µM); in data set [7], 8 µg/mL (≈ 13.3 µM); in [8], 2 µg/mL (≈ 3.32 µM). The MIC in [9] was 4 µg/mL (≈ 6.63 µM); in data set [10], 64 µg/mL (≈ 106 µM); in data set [11], 1 µg/mL (≈ 1.66 µM); in data set [12], 16 µg/mL (≈ 26.5 µM); in data set [13] it was 8 µg/mL (≈ 13.3 µM); in data set [14] it was 4 µg/mL (≈ 6.63 µM). Besides, the MIC in [15] is 2 µg/mL (≈ 3.32 µM). The viability at 24 h, 30 µM in data set [2] came to 14.5%. Moreover, the viability at 24 h, 10 µM in data set [5] was determined as 85.5%.

Regarding `CCCCCCCCCCCO[C@@H]1[C@@H](O)[C@H](O[C@H]2O[C@H](CN)[C@@H](O)[C@H](O)[C@H]2N)[C@@H](N)C[C@H]1N`, the MIC in data set [1] was 8 µg/mL (≈ 16.8 µM); in data set [3] it was 8 µg/mL (≈ 16.8 µM); in [4], above 128 µg/mL; in data set [6], above 128 µg/mL; in [7] it was above 128 µg/mL; in data set [8], above 128 µg/mL. The MIC in data set [9] was above 128 µg/mL; in data set [10] it was above 128 µg/mL; in data set [11] it was 32 µg/mL (≈ 67.1 µM); in data set [12], above 128 µg/mL; in [13] it was 16 µg/mL (≈ 33.6 µM); in data set [14], above 128 µg/mL. The MIC in [15] turned out to be 64 µg/mL (≈ 134 µM). The viability at 24 h, 30 µM in [2] amounted to 83.4%. Besides, the viability at 24 h, 10 µM in data set [5] turned out to be 74.7%.

As to `CCCCCCCO[C@@H]1[C@@H](N)[C@@H](O[C@H]2[C@H](O)[C@@H](O)[C@H](N)C[C@@H]2N)O[C@H](CN)[C@H]1O`, the MIC in data set [1], in data set [3], in data set [4], in [6], in [7] and in [8] was above 128 µg/mL in each case. The MIC in data set [9], in data set [10], in data set [11], in data set [12], in data set [13] and in data set [14] was above 128 µg/mL throughout. In data set [15], this compound displayed an MIC of 64 µg/mL (≈ 152 µM). The viability at 24 h, 30 µM in [2] was 70.2%. Also, in data set [5], the viability at 24 h, 10 µM is 77.5%.

Consider `CCCCCCCCO[C@@H]1[C@@H](N)[C@@H](O[C@H]2[C@H](O)[C@@H](OCCCCCCCC)[C@H](N)C[C@@H]2N)O[C@H](CN)[C@H]1O`, for which the MIC in data set [1] is 1 µg/mL (≈ 1.83 µM); in data set [3] it was 2 µg/mL (≈ 3.66 µM); in [4], 4 µg/mL (≈ 7.32 µM); in data set [6] it was 8 µg/mL (≈ 14.6 µM); in data set [7] it was 2 to 4 µg/mL (≈ 3.66 to 7.32 µM); in data set [8] it was 4 µg/mL (≈ 7.32 µM). Besides, the MIC in [9] came to 2 µg/mL (≈ 3.66 µM); in [10], 128 µg/mL (≈ 234 µM); in data set [11] it was 1 µg/mL (≈ 1.83 µM); in [12], 8 µg/mL (≈ 14.6 µM); in data set [13] it was 2 µg/mL (≈ 3.66 µM); in data set [14] it was 8 µg/mL (≈ 14.6 µM). The compound further gave an MIC in data set [15] of 2 to 4 µg/mL (≈ 3.66 to 7.32 µM). Besides, in [2], the viability at 24 h, 30 µM worked out at 65.1%. The viability at 24 h, 10 µM in [5] came out at 91.3%.

For the compound `CCCCCCCCCCCO[C@@H]1[C@@H](N)[C@@H](O[C@H]2[C@H](O)[C@@H](O)[C@H](N)C[C@@H]2N)O[C@H](CN)[C@H]1O`, the MIC was 16 µg/mL (≈ 33.6 µM) in [1]; 16 µg/mL (≈ 33.6 µM) in data set [3]; 32 µg/mL (≈ 67.1 µM) in data set [4]; above 128 µg/mL in data set [6]; 32 µg/mL (≈ 67.1 µM) in data set [7]; 64 µg/mL (≈ 134 µM) in [8]. The MIC in [9] is above 128 µg/mL; in [10] it was above 128 µg/mL; in [11], 16 µg/mL (≈ 33.6 µM); in data set [12] it was above 128 µg/mL; in [13], 4 to 8 µg/mL (≈ 8.39 to 16.8 µM); in [14] it was above 128 µg/mL. The same compound showed an MIC in data set [15] of 32 µg/mL (≈ 67.1 µM). Also, the viability at 24 h, 30 µM in [2] was 77.1%. In [5], the viability at 24 h, 10 µM stood at 81.8%.

Values taken from ChEMBL document CHEMBL4265973, “Broad-spectrum antibacterial amphiphilic aminoglycosides: A new focus on the structure of the lipophilic groups extends the series of active dialkyl neamines” (Eur J Med Chem, 2018).
